ChEMBL document CHEMBL4699498 (J Med Chem, 2020)
Active and inactive are the calls of the source. The calls are words filed in the database; no cut-off is given here.

How the values were obtained:
[1] = biological target: T1, Protein cereblon/Poly [ADP-ribose] polymerase 1 (Homo sapiens, UniProt P09874+Q96SW2); experiment: Protac activity at CRBN/PARP1 in human CAPAN-1 cells assessed as induction of PARP1 degradation at 100 nM incubated for 24 hrs by Western blot analysis relative to control; assay type: cell-based
Procedure, shortened: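 Capan-1 cells were treated 24 h (1-1000 nM, or a wider dose range for DC50). Lysis was in RIPA buffer with protease inhibitors, and 20-30 μg protein was blotted. PARP1 was normalized to β-tubulin and to DMSO control, quantified by densitometry. DC50 came from two independent experiments.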
Target sequence in this assay (P09874 2-1014 limits assumed): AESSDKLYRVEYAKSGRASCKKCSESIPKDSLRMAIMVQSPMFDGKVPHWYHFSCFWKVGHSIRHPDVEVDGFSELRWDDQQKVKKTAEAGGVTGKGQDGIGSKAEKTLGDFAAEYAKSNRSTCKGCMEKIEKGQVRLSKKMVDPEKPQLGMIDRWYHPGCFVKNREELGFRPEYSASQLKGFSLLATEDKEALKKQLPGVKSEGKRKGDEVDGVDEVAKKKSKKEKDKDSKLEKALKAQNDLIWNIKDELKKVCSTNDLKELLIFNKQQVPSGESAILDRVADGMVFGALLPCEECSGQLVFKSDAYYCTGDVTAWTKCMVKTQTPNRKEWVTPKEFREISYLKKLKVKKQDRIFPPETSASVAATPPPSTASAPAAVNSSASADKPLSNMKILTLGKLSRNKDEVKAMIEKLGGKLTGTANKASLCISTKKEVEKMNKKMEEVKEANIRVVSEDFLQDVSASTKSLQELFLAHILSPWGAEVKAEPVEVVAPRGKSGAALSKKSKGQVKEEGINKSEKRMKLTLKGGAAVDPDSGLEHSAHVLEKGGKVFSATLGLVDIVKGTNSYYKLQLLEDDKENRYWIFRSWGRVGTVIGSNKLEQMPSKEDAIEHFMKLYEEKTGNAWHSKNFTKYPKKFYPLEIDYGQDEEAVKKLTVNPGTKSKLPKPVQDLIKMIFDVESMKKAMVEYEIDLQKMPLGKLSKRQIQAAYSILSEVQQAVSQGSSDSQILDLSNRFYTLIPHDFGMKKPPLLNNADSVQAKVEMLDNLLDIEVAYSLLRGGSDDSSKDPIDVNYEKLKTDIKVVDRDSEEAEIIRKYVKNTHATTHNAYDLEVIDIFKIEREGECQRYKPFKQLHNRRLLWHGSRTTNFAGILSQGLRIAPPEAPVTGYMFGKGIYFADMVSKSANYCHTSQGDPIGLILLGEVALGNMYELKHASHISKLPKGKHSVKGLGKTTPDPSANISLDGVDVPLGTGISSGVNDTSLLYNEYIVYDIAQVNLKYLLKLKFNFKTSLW
Target sequence in this assay (Q96SW2 whole entry partner): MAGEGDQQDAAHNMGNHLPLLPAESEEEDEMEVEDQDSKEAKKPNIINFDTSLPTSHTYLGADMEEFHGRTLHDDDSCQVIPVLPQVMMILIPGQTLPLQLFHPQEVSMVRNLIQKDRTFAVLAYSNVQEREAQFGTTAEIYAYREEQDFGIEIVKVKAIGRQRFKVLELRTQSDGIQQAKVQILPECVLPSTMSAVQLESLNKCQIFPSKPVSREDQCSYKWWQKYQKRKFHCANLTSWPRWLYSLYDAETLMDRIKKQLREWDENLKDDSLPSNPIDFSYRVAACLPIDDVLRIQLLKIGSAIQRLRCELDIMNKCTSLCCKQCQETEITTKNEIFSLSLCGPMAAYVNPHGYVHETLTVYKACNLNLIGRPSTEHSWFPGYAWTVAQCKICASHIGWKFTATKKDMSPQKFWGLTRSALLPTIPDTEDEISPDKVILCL

[2] = biological target: T1, Protein cereblon/Poly [ADP-ribose] polymerase 1; experiment: Protac activity at CRBN/PARP1 in human 22Rv1 cells assessed as induction of PARP1 degradation measured after 24 hrs by Western blot analysis; assay type: cell-based
Procedure, shortened: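 The cell line was treated 24 h across a concentration range. PARP1 was measured by western blot against β-tubulin. DC50 is the average of two biologically independent experiments.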
Target sequence in this assay (P09874 whole entry): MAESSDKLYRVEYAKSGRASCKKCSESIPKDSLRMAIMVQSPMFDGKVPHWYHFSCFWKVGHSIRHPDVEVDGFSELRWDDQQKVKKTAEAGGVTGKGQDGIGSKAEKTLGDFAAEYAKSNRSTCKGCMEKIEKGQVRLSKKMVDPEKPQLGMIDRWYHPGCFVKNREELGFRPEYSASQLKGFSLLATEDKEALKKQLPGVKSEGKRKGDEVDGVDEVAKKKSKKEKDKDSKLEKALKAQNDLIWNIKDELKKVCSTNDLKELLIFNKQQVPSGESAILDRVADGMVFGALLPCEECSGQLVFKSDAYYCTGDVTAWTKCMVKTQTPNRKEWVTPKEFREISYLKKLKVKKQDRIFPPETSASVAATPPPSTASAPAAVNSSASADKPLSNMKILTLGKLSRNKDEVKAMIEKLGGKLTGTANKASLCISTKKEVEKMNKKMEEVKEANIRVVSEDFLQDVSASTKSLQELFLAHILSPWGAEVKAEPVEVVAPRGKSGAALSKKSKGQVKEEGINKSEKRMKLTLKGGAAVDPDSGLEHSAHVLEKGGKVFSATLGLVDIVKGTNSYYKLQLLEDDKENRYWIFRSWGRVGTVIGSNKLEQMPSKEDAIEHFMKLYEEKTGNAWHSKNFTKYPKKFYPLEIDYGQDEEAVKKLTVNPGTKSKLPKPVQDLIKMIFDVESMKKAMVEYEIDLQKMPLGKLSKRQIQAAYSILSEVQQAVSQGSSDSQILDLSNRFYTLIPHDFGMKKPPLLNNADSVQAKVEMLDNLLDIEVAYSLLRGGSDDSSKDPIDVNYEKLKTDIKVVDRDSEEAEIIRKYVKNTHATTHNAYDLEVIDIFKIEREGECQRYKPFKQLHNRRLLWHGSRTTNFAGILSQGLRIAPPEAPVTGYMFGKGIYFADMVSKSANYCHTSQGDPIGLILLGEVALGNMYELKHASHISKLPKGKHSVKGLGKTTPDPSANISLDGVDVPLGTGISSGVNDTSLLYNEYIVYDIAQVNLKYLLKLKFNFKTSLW
Target sequence in this assay (Q96SW2 whole entry): as the sequence (Q96SW2 whole entry partner) above

CWR22R = experiment: Antiproliferation activity against human 22Rv1 assessed as cell growth inhibition incubated for 7 days by CCK-8 assay; assay type: functional, cell-based; details: time 7.0 day
Procedure, shortened: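 Cells were sub-cultured at least twice and seeded for 24 h before dosing. Compounds came from 10 mM DMSO stocks, given as 10 points of 3-fold serial dilution starting at 10-20 μM. Incubation was about 7 days (Capan-1 13 days) at 37 °C, 5% CO2. Read-out was CCK-8 absorbance at 450 nm, as % growth versus DMSO wells (duplicate wells). IC50 was fitted by nonlinear regression; three independent experiments.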

[3] = Acute toxicity in Balb/c mouse xenografted with Capan1 cells assessed as lethality at 25 to 50 mg/kg, ip qd administered for 5 days in presence of cisplatin; assay type: organism-based; details: in vivo, 120 h, dose 25-50 mg/kg, time 5 day
Procedure, shortened: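 Male BALB/c nude mice (5–6 weeks) carried s.c. Capan-1 xenografts (5×10^6 cells, right armpit) and were randomised at about 150 mm³, 6 per group. The agent was given once daily on days 0–4, by oral gavage or i.p., in DMSO/PEG400/Cremophor EL/saline vehicle. Cisplatin 6 mg/kg in saline was given i.p. on day 2, 45 min after the agent. Body weight was recorded 2–3 times weekly.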

With `O=C(CCCCCCCCCCC(=O)N1CCN(C(=O)c2cc(Cc3n[nH]c(=O)c4ccccc34)ccc2F)CC1)NCCNc1cccc2c1C(=O)N(C1CCC(=O)NC1=O)C2=O` (centres undefined) the Activity [1] was 100%, the DC50 [2] was 0.512 nM and the Activity (CWR22R) was “Active”. The Activity [3] was “Non-Toxic”.
